According to ChEMBL document CHEMBL1133575 (J Med Chem, 2000):

Key:
[1] = biological target: T1, Sodium-dependent dopamine transporter (Rattus norvegicus, UniProt P23977); assay: Inhibition of [3H]DA Uptake at dopamine transporter in rat cortex was measured by liquid scintillation spectrometry; assay type: tissue-based
[2] = biological target: Sodium-dependent dopamine transporter (Homo sapiens, UniProt Q01959); assay: Binding Affinity to cocaine site of dopamine transporter in caudate nuclei which was homogenized and incubated with [3H]mazindol.
Sodium-dependent dopamine transporter (Homo sapiens, UniProt Q01959), sequence (Q01959 whole entry): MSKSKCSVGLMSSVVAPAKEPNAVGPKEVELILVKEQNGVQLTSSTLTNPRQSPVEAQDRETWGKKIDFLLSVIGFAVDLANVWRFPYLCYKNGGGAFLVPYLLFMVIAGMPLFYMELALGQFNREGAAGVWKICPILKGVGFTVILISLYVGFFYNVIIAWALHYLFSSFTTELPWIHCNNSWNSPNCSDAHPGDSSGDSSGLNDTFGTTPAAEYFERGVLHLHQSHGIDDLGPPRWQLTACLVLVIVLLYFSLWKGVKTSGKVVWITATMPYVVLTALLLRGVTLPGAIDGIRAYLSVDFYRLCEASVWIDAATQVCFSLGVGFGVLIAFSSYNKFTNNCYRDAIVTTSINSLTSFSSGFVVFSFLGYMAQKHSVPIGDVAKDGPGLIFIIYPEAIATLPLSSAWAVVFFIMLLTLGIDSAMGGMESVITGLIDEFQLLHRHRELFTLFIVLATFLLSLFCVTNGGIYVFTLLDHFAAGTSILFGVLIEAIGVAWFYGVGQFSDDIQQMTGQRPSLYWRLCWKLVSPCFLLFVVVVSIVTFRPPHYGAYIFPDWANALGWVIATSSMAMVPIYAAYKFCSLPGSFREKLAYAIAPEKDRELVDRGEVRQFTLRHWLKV

[3] = biological target: Norepinephrine transporter (Rattus norvegicus, UniProt Q9WTR4); assay: Compound was tested for Inhibition of [3H]NE Uptake in rat parietal/occipital cortex
Norepinephrine transporter, sequence (Q9WTR4 whole entry): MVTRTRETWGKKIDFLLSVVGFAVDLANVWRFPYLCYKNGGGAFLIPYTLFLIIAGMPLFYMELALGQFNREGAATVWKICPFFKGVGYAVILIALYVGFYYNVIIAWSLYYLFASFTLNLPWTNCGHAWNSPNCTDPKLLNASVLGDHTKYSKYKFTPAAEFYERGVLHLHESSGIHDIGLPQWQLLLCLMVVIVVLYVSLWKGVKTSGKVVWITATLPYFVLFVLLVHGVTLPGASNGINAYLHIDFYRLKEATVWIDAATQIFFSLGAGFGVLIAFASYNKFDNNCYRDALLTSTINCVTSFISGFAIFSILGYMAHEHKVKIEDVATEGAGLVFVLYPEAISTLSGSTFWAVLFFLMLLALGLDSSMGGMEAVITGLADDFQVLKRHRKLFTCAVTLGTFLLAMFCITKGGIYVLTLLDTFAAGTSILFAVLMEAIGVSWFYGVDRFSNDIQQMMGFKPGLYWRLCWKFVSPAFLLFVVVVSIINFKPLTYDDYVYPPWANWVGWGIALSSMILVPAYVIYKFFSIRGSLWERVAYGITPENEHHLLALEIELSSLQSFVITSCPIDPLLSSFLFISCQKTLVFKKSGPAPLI
Method in brief: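 [3H]NE uptake used rat parietal/occipital cortex synaptosomes in modified KRH buffer. Drug was preincubated for 30 min at 37 °C, then radiolabel was added for 5 min. Uptake was stopped with cold sodium-free buffer, filtered and counted by liquid scintillation. Specific uptake was defined with 1 uM desipramine.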

[4] = biological target: Sodium-dependent serotonin transporter (Rattus norvegicus, UniProt P31652); assay: Compound was tested for Inhibition of [3H]5-HT Uptake in rat mid brain.; assay type: tissue-based
Sodium-dependent serotonin transporter, sequence (P31652 whole entry): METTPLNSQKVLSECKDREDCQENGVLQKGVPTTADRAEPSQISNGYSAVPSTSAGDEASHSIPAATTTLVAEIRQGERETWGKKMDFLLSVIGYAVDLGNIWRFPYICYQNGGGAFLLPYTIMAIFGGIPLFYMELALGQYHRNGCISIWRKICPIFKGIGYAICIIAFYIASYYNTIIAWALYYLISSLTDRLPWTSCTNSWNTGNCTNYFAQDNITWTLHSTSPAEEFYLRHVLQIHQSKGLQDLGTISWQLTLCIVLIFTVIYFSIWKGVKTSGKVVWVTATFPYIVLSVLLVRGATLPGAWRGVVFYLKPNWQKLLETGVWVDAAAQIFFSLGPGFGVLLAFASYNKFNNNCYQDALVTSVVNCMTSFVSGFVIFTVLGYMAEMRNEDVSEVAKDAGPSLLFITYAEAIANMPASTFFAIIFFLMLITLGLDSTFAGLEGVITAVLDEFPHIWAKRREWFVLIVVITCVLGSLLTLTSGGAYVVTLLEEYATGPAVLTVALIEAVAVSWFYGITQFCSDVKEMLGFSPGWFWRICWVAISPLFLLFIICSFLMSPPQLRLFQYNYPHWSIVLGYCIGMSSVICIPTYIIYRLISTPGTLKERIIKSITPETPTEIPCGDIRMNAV
Method in brief: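 [3H]5-HT uptake used rat midbrain synaptosomes in modified KRH buffer. Drug was preincubated for 30 min at 37 °C, then tritiated substrate was added for 5 min. Uptake was stopped in cold sodium-free buffer, filtered and counted by scintillation. Specific uptake was defined with 10 uM fluoxetine.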

[5] = biological target: T1, Sodium-dependent dopamine transporter; assay: Inhibition of [3H]DA Uptake at Dopamine transporter in rat cortex was measured by liquid scintillation spectrometry; assay type: tissue-based
[6] = biological target: T1, Sodium-dependent dopamine transporter; assay: Binding Affinity to cocaine site of Dopamine transporter in caudate nuclei which was homogenized and incubated with [3H]mazindol.
Method in brief: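 Rat striatal membranes, washed in KRH buffer (pH 7.4, with 0.01 mM nialamide) and frozen at −80 °C, thawed at 75–125 ug protein/mL. Incubated with [3H]mazindol plus competitor for 60 min at 4 °C. […] Separated by GF/C filtration and counted by scintillation. IC50 fitted with LIGAND.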

T1 sequence (P23977 whole entry): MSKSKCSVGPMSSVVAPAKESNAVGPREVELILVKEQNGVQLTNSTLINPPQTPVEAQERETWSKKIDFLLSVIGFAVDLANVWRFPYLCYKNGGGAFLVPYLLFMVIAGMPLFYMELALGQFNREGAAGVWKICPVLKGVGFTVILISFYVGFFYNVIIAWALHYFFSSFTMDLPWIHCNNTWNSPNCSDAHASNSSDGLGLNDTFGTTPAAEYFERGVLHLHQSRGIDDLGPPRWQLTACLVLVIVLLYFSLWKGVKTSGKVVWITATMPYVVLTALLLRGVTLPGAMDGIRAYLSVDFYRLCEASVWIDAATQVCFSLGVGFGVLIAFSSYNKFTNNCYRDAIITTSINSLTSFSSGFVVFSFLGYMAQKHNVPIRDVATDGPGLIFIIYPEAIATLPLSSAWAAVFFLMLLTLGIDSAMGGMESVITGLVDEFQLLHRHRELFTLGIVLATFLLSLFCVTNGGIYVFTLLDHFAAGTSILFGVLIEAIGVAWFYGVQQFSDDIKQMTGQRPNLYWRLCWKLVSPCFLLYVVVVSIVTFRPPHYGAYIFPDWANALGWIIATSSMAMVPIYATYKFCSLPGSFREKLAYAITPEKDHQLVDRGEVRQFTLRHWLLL

Q: For `CN1CCC(O)(c2ccc(Cl)cc2Cl)C([C@@H](O)c2ccc(Cl)cc2Cl)C1` (stereo not given in full), which Ki [1] is on record?
A: 7.52 µM

Q: What about the Ki [2] of the same compound?
A: 4.35 µM

Q: How did the Ki [1] turn out when `Cc1ccc(C2OC(=O)OC3(c4ccc(C)cc4)CCN(C)CC23)cc1` (stereo not given) was run?
A: 9.48 µM

Q: With `CN1CCC(O)(c2ccc(Cl)c(Cl)c2)C(C(=O)c2ccc(Cl)c(Cl)c2)C1` (stereo not given) as the compound, how does the Ki [3] read?
A: 0.177 µM

Q: What about the Ki [1] of the same compound?
A: 0.051 µM

Q: What about the Ki [2] of the same compound?
A: 0.0109 µM

Q: What about the Ki [4] of the same compound?
A: 2.38 µM

Q: What does the source list for `CN1CCC(O)(c2ccccc2)C(C(=O)c2ccccc2)C1` (stereo not given)?
A: Ki [5]: 2.59 µM; Ki [6]: 4.42 µM

Q: Which Ki [1] does the source give for `CN1CCC(O)(c2ccc(Cl)cc2Cl)C(C(=O)c2ccc(Cl)cc2Cl)C1` (stereo not given) here?
A: 5.85 µM

Q: How did the Ki [5] turn out when `Cc1ccc(C(=O)C2CN(C)CCC2(O)c2ccc(C)cc2)cc1` (stereo not given) was run?
A: 0.36 µM

Q: And the Ki [6]?
A: 0.492 µM

Q: What about the Ki [3] of the same compound?
A: 3.86 µM

Q: What about the Ki [4] of the same compound?
A: 1.63 µM

Q: Which results are given for `CN1CCC(O)(c2ccc(Cl)c(Cl)c2)C([C@@H](O)c2ccc(Cl)c(Cl)c2)C1` (stereo not given in full)?
A: Ki [1]: 4.22 µM; Ki [2]: 4.14 µM

Q: For `Cc1ccc([C@H](O)C2CN(C)CCC2(O)c2ccc(C)cc2)cc1` (stereo not given in full), which Ki [1] is on record?
A: 15.8 µM

Q: What about the Ki [2] of the same compound?
A: 10.7 µM

Q: Which results are given for `CN1CCC(O)(c2ccc(F)cc2)C(C(=O)c2ccc(F)cc2)C1` (stereo not given) [FLAZALONE]?
A: Ki [1]: 4.2 µM; Ki [2]: 5.7 µM
